Source: ChEMBL document CHEMBL1177714, “Online fluorescence enhancement assay for the acetylcholine binding protein with parallel mass spectrometric identification” (J Med Chem, 2010)

Assay: Displacement of radioligand from AChBp by scintillation counting
Summary of the method: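 Lymnaea stagnalis AChBP (Ls-AChBP), expressed from baculovirus in Sf9 insect cells and purified from medium, 1.3 ng per well. Buffer (final): 1.4 mM KH2PO4, 4.3 mM Na2HPO4, 137.0 mM NaCl, 2.7 mM KCl, 20 mM Tris, 4% DMSO, 0.05% Tween 20, pH 7.4. Incubation was 60 min, then 3 h in the dark, with label-bead complexes counted. Full IC50 curves (n=3) were converted to pKi by Cheng-Prusoff.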

Compound | pKi
Oc1ccc(/C=C2\CCCN=C2c2cccnc2)cc1 | 8.55
CC(=O)Nc1ccc(/C=C2\CCCN=C2c2cccnc2)cc1 | 7.38
Clc1ccc(/C=C2\CCCN=C2c2cccnc2)cc1 | 6.87
CCN(CC)c1ccc(/C=C2\CCCN=C2c2cccnc2)c(O)c1 | 7.59
Br.NCCCCC(=O)c1cccnc1 | 6.09
COc1ccc(/C=C2\CCCN=C2c2cccnc2)cc1O | 8.46
O=[N+]([O-])c1cccc(/C=C2\CCCN=C2c2cccnc2)c1 | 6.29
COc1cc(/C=C2\CCCN=C2c2cccnc2)ccc1O | 7.09
C(=C1/CCCN=C1c1cccnc1)/c1coc2ccccc12 | 7
C(=C1/CCCN=C1c1cccnc1)/c1cc2ccccc2[nH]1 | 8.71
C(=C1/CCCN=C1c1cccnc1)/c1ccccc1 [3-BENZYLIDENEANABASEINE] | 7.13
